Assay results as given in ChEMBL document CHEMBL4024770, “Augmentation of Anticancer Drug Efficacy in Murine Hepatocellular Carcinoma Cells by a Peripherally Acting Competitive N-Methyl-d-aspartate (NMDA) Receptor Antagonist” (J Med Chem, 2017).
Activity calls are given as the source filed them. The rule behind the calls is not given here.

How the values were obtained:
[1] = Displacement of [3H]-AMPA from AMPA receptor in Sprague-Dawley rat brain synaptosomes after 30 mins by scintillation counting method; format: subcellular
[2] = Displacement of [3H]-KA from KA receptor in Sprague-Dawley rat brain synaptosomes after 60 mins by scintillation counting method; format: subcellular
[3] = Displacement of [3H]-CGP-39653 from NMDA receptor in Sprague-Dawley rat brain synaptosomes after 60 mins by scintillation counting method; format: subcellular
[4] = biological target: Glutamate receptor ionotropic, kainate 3 (Rattus norvegicus, UniProt P42264); test: Displacement of [3H]-KA from recombinant homomeric rat GluK3a receptor expressed in baculovirus infected Sf9 insect cell membranes by scintillation counting method
[5] = biological target: Glutamate receptor ionotropic, kainate 1 (Rattus norvegicus, UniProt P22756); test: Displacement of [3H]-SYM2081 from recombinant homomeric rat GluK1 (Q)1b receptor expressed in baculovirus infected Sf9 insect cell membranes by scintillation counting method
[6] = biological target: Glutamate receptor ionotropic, kainate 2 (Rattus norvegicus, UniProt P42260); test: Displacement of [3H]-KA from recombinant homomeric rat GluK2 (V,C,R)a receptor expressed in baculovirus infected Sf9 insect cell membranes by scintillation counting method
[7] = biological target: Glutamate NMDA receptor; Grin1/Grin2a (Rattus norvegicus, UniProt P35439+Q00959); test: Antagonist activity at recombinant rat GluN1a/GluN2A expressed in Xenopus laevis oocytes assessed as inhibition of glycine/glutamate-mediated current responses by two-electrode voltage clamp method; format: cell-based
Summary of the method: (§1)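 Xenopus oocytes were injected with rat GluN1 and GluN2A–D cRNA (1:2) and recorded 2–6 days later by TEVC at room temperature, −40 mV, in Ba2+-containing recording solution, pH 7.4. Currents were evoked by 100 μM glycine plus glutamate at 2–3× EC50: 10 μM for GluN2A, 3 μM for GluN2B and GluN2C, 1 μM for GluN2D. IC50 from Hill fits per oocyte; Ki estimated.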

[8] = biological target: Glutamate NMDA receptor; Grin1/Grin2b (Rattus norvegicus, UniProt P35439+Q00960); test: Antagonist activity at recombinant rat GluN1a/GluN2B expressed in Xenopus laevis oocytes assessed as inhibition of glycine/glutamate-mediated current responses by two-electrode voltage clamp method; format: cell-based; summary of the method: as §1
[9] = biological target: Glutamate NMDA receptor; Grin1/Grin2c (Rattus norvegicus, UniProt P35439+Q00961); test: Antagonist activity at recombinant rat GluN1a/GluN2C expressed in Xenopus laevis oocytes assessed as inhibition of glycine/glutamate-mediated current responses by two-electrode voltage clamp method; format: cell-based; summary of the method: as §1
[10] = biological target: Ionotropic glutamate receptor NMDA 1/2D (Rattus norvegicus, UniProt P35439+Q62645); test: Antagonist activity at recombinant rat GluN1a/GluN2D expressed in Xenopus laevis oocytes assessed as inhibition of glycine/glutamate-mediated current responses by two-electrode voltage clamp method; format: cell-based; summary of the method: as §1
[11] = species on record: Mus musculus; test: Antagonist activity at NMDA receptor in Nras driven p53 deficient mouse HCC cell membranes assessed as LPS-stimulated PGE2 levels at 10 uM after 24 hrs by LC-MS/MS method (reference value: 162 +/- 7%); parameters: scale not given: the % may be the effect or the level left
Summary of the method: (§2)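 Mouse Nras-driven p53−/− HCC cells in DMEM with 2 mM L-glutamine, 10% heat-inactivated FBS and penicillin/streptomycin. Cells incubated 24 h with or without antagonist, either without LPS or with 2.5 μg/mL LPS in the growth medium. Cells washed three times with ice-cold HBSS and lysed in acetonitrile on ice. PGE₂ in lysates measured by LC-MS/MS (LLOQ 1 nM) and expressed as % of control; n=3.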

[12] = species on record: Mus musculus; test: Antagonist activity at NMDA receptor in Nras driven p53 deficient mouse HCC cell membranes assessed as inhibition of NMDA-induced intracellular Ca2+ transients at 20 uM […] by fluo-4AM dye-based fluorescence assay
Summary of the method: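 Intact murine HCC cells loaded with 5 μM Fluo-4-AM for 45 min, then washed out for 20 min in BSS (mM: 2.5 KCl, 152 NaCl, 10 glucose, 2 CaCl₂, 10 HEPES, pH 7.4). 150 μM NMDA applied for 15 s by fast perfusion, alone or together with antagonist. Fluorescence imaged with 495 nm excitation on a CCD camera. Read-out is the percentage of cells showing induced Ca²⁺ transients; n=5.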

[13] = species on record: Mus musculus; test: Antagonist activity at NMDA receptor in Nras driven p53 deficient mouse HCC cell membranes assessed as PGE2 levels at 10 uM after 24 hrs by LC-MS/MS method relative to control; parameters: scale not given: the % may be the effect or the level left; summary of the method: as §2
[14] = species on record: Mus musculus; test: Antagonist activity at NMDA receptor in Nras driven p53 deficient mouse HCC cell membranes assessed as potentiation of 1 uM sorafenib-mediated antiproliferative activity by measuring cell viability at 100 uM after 72 hrs by resazurin assay (reference value: […] +/- […]%)
[15] = species on record: Mus musculus; test: Antagonist activity at NMDA receptor in Nras driven p53 deficient mouse HCC cell membranes assessed as potentiation of 2.5 uM sorafenib-mediated antiproliferative activity by measuring cell viability at 100 uM after 72 hrs by resazurin assay (reference value: […] +/- […]%)
[16] = species on record: Mus musculus; test: Antagonist activity at NMDA receptor in Nras driven p53 deficient mouse HCC cell membranes assessed as potentiation of 5 uM sorafenib-mediated antiproliferative activity by measuring cell viability at 100 uM after 72 hrs by resazurin assay (reference value: […] +/- […]%)
[17] = species on record: Mus musculus; test: Antagonist activity at NMDA receptor in Nras driven p53 deficient mouse HCC cell membranes assessed as potentiation of 10 uM sorafenib-mediated antiproliferative activity by measuring cell viability at 100 uM after 72 hrs by resazurin assay (reference value: […] +/- […]%)
[18] = Antiproliferative activity against Nras driven p53 deficient mouse HCC cells assessed as cell viability at 100 uM after 72 hrs by resazurin assay relative to control; format: functional; details: read-out: Activity

Sequence of Glutamate receptor ionotropic, kainate 1 (P22756 whole entry): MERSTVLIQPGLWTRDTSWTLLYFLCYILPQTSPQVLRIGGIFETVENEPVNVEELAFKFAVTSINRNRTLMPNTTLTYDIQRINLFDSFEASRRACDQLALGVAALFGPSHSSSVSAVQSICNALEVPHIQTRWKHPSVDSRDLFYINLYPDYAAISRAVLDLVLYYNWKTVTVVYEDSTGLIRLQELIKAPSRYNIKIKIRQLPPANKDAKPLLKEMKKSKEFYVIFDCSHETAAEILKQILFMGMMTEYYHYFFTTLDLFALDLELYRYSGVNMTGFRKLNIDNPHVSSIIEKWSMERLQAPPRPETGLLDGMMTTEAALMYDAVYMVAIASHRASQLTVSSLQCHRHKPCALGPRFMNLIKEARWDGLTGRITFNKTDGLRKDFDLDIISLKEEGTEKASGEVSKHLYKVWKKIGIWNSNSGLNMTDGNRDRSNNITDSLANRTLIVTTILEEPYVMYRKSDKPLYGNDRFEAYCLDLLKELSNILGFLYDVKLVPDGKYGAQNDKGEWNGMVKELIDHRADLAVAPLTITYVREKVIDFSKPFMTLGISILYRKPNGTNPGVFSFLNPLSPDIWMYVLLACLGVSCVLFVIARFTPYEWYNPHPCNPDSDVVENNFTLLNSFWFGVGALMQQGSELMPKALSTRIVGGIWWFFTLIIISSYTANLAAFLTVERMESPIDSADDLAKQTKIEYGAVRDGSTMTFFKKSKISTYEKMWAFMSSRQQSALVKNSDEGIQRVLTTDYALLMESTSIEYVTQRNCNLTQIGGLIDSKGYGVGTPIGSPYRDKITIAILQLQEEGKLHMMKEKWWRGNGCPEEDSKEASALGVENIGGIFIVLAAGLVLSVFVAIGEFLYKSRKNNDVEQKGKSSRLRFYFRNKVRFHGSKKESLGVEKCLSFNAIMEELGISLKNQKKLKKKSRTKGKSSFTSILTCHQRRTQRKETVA
Sequence of Glutamate receptor ionotropic, kainate 3 (P42264 whole entry): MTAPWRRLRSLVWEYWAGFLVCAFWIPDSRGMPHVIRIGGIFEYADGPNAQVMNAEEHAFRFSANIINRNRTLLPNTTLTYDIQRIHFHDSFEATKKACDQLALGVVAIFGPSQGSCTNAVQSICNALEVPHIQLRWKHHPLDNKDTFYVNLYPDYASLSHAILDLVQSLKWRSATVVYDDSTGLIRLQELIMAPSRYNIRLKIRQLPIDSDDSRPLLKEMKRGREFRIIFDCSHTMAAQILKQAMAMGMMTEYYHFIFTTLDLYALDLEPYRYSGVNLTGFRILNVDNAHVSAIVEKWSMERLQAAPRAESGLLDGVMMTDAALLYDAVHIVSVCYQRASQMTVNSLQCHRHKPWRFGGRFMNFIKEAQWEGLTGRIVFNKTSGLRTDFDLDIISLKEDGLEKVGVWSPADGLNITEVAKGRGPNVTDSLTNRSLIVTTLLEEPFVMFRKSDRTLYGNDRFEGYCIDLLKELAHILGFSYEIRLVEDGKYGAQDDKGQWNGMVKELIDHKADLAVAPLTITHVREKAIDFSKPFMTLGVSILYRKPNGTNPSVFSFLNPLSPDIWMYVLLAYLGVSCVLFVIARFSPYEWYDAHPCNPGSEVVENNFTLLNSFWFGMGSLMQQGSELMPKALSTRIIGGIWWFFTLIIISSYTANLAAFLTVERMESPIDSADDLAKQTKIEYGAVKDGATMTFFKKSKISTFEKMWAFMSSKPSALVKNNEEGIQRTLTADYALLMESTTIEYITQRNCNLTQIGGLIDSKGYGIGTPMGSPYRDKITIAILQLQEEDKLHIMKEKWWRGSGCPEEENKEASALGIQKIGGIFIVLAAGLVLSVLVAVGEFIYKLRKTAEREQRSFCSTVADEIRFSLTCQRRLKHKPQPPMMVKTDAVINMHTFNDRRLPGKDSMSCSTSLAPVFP
Sequence of Glutamate receptor ionotropic, kainate 2 (P42260 whole entry): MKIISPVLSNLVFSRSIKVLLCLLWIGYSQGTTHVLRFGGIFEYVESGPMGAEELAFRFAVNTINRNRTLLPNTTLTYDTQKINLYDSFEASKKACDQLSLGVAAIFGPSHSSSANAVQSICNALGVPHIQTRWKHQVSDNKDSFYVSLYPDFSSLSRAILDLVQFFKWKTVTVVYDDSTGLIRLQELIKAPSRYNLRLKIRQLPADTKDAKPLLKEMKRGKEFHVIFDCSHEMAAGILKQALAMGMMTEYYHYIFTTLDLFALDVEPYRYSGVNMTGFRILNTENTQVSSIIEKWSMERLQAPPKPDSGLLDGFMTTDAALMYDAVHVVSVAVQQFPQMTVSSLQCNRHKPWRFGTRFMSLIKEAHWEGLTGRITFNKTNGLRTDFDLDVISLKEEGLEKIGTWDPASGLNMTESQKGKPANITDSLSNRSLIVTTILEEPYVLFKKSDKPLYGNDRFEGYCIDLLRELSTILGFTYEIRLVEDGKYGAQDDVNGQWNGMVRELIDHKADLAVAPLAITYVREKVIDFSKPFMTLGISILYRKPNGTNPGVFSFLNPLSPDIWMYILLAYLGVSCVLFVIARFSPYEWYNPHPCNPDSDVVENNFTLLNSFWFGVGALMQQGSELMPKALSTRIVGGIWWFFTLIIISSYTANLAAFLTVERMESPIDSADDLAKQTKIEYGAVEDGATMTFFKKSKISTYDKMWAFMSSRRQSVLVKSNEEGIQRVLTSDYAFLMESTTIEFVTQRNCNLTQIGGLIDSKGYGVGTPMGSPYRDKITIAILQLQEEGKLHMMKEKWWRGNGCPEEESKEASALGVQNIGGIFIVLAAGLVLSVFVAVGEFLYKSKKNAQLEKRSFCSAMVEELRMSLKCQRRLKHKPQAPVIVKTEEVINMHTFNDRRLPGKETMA
Sequence of Ionotropic glutamate receptor NMDA 1/2D (Q62645 whole entry, other chains not shown): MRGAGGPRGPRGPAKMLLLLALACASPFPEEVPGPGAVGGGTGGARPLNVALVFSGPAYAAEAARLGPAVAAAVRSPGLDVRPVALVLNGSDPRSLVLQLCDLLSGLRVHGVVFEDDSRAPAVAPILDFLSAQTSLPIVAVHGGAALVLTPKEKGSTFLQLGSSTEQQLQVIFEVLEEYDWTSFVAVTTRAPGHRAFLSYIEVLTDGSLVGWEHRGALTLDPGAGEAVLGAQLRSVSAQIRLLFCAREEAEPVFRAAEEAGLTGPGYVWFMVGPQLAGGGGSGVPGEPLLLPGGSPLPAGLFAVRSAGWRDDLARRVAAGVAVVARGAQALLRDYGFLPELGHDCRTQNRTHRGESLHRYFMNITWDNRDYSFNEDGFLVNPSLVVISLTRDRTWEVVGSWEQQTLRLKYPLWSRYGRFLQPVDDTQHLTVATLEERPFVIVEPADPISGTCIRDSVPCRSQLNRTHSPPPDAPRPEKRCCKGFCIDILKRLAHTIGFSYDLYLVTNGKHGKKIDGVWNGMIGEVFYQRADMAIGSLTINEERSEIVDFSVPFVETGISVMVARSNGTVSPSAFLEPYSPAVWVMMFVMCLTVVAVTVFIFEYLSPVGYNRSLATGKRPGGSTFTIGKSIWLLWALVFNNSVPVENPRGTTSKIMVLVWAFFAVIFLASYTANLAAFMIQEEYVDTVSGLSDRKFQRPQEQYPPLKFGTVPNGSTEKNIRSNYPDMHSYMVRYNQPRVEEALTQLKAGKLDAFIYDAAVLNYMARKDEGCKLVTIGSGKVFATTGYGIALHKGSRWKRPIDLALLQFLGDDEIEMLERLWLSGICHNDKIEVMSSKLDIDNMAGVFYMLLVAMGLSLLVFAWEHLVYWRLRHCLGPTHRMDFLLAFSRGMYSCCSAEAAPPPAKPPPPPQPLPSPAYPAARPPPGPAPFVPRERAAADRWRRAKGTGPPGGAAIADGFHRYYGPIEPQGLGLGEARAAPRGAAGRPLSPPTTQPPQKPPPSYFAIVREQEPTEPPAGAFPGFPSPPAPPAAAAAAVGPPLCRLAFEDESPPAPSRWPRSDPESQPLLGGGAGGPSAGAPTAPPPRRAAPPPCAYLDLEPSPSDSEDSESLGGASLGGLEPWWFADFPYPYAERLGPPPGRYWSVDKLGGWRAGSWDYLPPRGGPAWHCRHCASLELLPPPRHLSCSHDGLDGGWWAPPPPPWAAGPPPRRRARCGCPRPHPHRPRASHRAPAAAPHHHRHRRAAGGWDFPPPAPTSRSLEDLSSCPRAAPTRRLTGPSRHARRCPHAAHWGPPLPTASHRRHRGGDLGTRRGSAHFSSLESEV

| SMILES | IC50 [1] [µM] | IC50 [2] [µM] | Ki [3] [µM] | Ki [4] [µM] | Ki [5] [µM] | Ki [6] [µM] | other results |
| --- | --- | --- | --- | --- | --- | --- | --- |
| Nc1cccc([C@H]2CCN[C@@H]2C(=O)O)c1 | > 100 | > 100 | > 100 | – | – | – | – |
| O=C(O)[C@H]1NCC[C@@H]1c1cccc(Cl)c1 | > 100 | > 100 | > 100 | > 100 | > 100 | > 100 | – |
| O=C(O)c1cc([C@H]2CCN[C@@H]2C(=O)O)ccc1Br | > 100 | > 100 | – | > 100 | > 100 | > 100 | – |
| Cc1ccc([C@H]2CCN[C@@H]2C(=O)O)cc1C(=O)O | > 100 | > 100 | – | > 100 | > 100 | > 100 | – |
| O=C(O)[C@H]1NCC[C@@H]1c1cccc(B(O)O)c1 | > 100 | > 100 | > 100 | > 100 | > 1000 | > 1000 | – |
| N[C@H](CCCP(=O)(O)O)C(=O)O | – | – | – | – | – | – | Ki [7]: 0.39 µM; Ki [8]: 2.8 µM; Ki [9]: 5.9 µM; Ki [10]: 21 µM; Activity [11]: 110%; inhibition [12]: Active; Activity [13]: 58%; Activity [14]: 70%; Activity [15]: 63%; Activity [16]: 44%; Activity [17]: 16%; viability at 100 µM [18]: 79% |
| N#Cc1cccc([C@H]2CCN[C@@H]2C(=O)O)c1 | > 100 | > 100 | > 100 | > 1000 | > 1000 | > 1000 | – |
| O=C(O)[C@H]1NCC[C@@H]1c1cccc(C(F)(F)F)c1 | > 100 | > 100 | > 100 | > 100 | > 100 | > 100 | – |
| Cl.O=C(O)c1cc([C@H]2CCN[C@@H]2C(=O)O)ccc1F | > 100 | 59 | 4.6 | 11 | 12 | > 100 | pIC50 [2]: 4.23; pKi [3]: 5.34 |
| O=C(O)[C@H]1NCC[C@@H]1c1ccc(O)c(O)c1 | > 100 | > 100 | 35 | – | – | – | pKi [3]: 4.46 |
| NC(=O)c1cccc([C@H]2CCN[C@@H]2C(=O)O)c1 | > 100 | > 100 | > 100 | > 100 | > 100 | > 100 | – |
